From ChEMBL document CHEMBL1149120, “Discovery of potent inhibitors of dihydroneopterin aldolase using CrystaLEAD high-throughput X-ray crystallographic screening and structure-directed lead optimization” (J Med Chem, 2004)

Test: Inhibition of Staphylococcus aureus 7,8-dihydroneopterin aldolase
Summary of the method: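 DHNA expressed in E. coli BL21(DE3) and purified by DEAE, Q-Sepharose and S300 chromatography; 50 nM enzyme with 4 µM 7,8-dihydroneopterin in 20 mM HEPES pH 7.4, 150 mM NaCl, ambient temperature (~29 °C). IC50 is the concentration halving the initial rate.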

SMILES | IC50 [nM]
Cn1c(N)nc(-c2ccccc2)c(Br)c1=O | 38000
Nc1nc(O)c2nn(-c3cccc(C(=O)NCc4ccc(Oc5ccccc5)cc4)c3)nc2n1 | 22000
Nc1nc(O)c2nn(-c3cccc(C(=O)NCC4(O)CCCCC4)c3)nc2n1 | 740
Nc1nc(O)c2nn(-c3cccc(C(=O)NCCCO)c3)nc2n1 | 2300
Nc1nc(O)c2nn(-c3cccc(C(=O)NCc4cc(C(F)(F)F)cc(C(F)(F)F)c4)c3)nc2n1 | 1000
CCC(CO)(CO)CNC(=O)c1cccc(-n2nc3nc(N)nc(O)c3n2)c1 | 950
Nc1nc(O)c2nn(-c3cccc(C(=O)NCc4ccc(-c5ccccc5)cc4)c3)nc2n1 | 25000
Cc1nc(N)nc(O)c1N(Cc1ccc(Cl)c(Cl)c1)N=O | 1300
Nc1nc(O)c2nn(-c3cccc(C(=O)NCCCCO)c3)nc2n1 | 2000
CC(C)(CO)CNC(=O)c1cccc(-n2nc3nc(N)nc(O)c3n2)c1 | 730
NC1=NC(=O)C2N=C(S)N=C2N1 (configuration not stated) | 1000

Stronger by IC50, values ahead:

IC50 [nM] | SMILES
600 | Nc1nc(O)c2cc(N(C=O)Cc3ccc(Cl)c(Cl)c3)ccc2n1
550 | Nc1nc(O)c2nn(-c3cccc(C(=O)NCc4ccc5c(c4)CCO5)c3)nc2n1
410 | Nc1nc(O)c2nn(-c3cccc(C(=O)NC[C@H]4CCCC[C@H]4O)c3)nc2n1
350 | Nc1nc(O)c2nn(-c3cccc(C(=O)NC[C@@H]4CCCCC[C@H]4O)c3)nc2n1
320 | Nc1nc(O)c2nn(-c3cccc(C(=O)NC[C@H]4CCCC[C@@H]4O)c3)nc2n1
310 | Nc1nc(O)c2nn(-c3cccc(C(=O)NCc4ccc5c(c4)OCO5)c3)nc2n1
